The results in this text go back to ChEMBL document CHEMBL1649491, “Renal disposition of colistin in the isolated perfused rat kidney” (Antimicrob Agents Chemother, 2009).

A short description of data set [1]: (§1) Fraction unbound in […] at 1 ug/ml by LC-MS/MS analysis. It counts as ADME, cell-free, Plasma. The following applies: rat. Summed up: (§2)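 Unbound fraction was measured in IPK perfusate by ultrafiltration, at colistin sulfate levels approximating initial and end perfusion concentrations. Colistin A and B in ultrafiltrate and unfiltered perfusate were quantified by LC-MS/MS. fu is the ultrafiltrate/perfusate concentration ratio, determined separately for A and B.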

Data set [2] is described as follows: (§3) Clearance in rat perfused kidney at 2 ug/ml after 5 to 105 mins by LC-MS/MS analysis. The class given is ADME, tissue-based. The conditions noted are these: perfused kidney. Summed up: (§4)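 Isolated perfused kidneys from male Sprague-Dawley rats (400 to 450 g) in a recirculating 160 ml perfusate with [3H]inulin (130 kBq) for GFR. Colistin sulfate bolus gave an initial 2 µg/ml (1.27 µM colistin A+B). Urine was collected in 5-min intervals from 5 to 105 min, with perfusate sampled at midpoints. Colistin A and B were measured by LC-MS/MS. CLR and CR were derived; n = 5, mean ± SD.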

For data set [3], the system named is Kidney. Nature of the data set: Clearance in rat perfused kidney assessed as clearance ratio at 2 ug/ml after 5 to 105 mins by LC-MS/MS analysis. The class given is ADME, tissue-based. Summed up:
as §4

A short description of data set [4]: Drug absorption in rat tubular urine at 2 ug/ml after 5 to 105 mins by LC-MS/MS analysis. It counts as ADME, tissue-based. Summed up:
as §4

The subject of data set [5] is Kidney. In words: Tubular reabsorption in rat perfused kidney at 2 ug/ml after 5 to 105 mins by LC-MS/MS analysis. The class given is ADME, tissue-based. A digest of the protocol: as §4
Data set [6] is described as follows: (§5) Fraction unbound in Sprague-Dawley rat plasma. It counts as ADME, cell-free. The conditions noted are these: Sprague-Dawley.
Data set [7] relates to Plasma. Described as §1. The conditions noted are these: rat. It counts as ADME, cell-free. A digest of the protocol: as §2
In data set [8] the test system is Kidney. The description is as §3. The class given is ADME, tissue-based. The following applies: in vivo. A digest of the protocol:
as §4

The subject of data set [9] is Plasma. The description is as §5. It counts as ADME, cell-free.

Positions of bridges follow the written chain, without caps; N, C: chain ends. Non-standard residues stand in square brackets, D forms with d. Residues, ends and D or L forms follow the SMILES beside them. *: point of attachment. Heptanoyl(6-Me) = CC(C)CCCCC(=O)*; Dab = NCC[C@H](N)C(=O)O

In [1], `CC(C)CCCCC(=O)N[C@@H](CCN)C(=O)N[C@H](C(=O)N[C@@H](CCN)C(=O)N[C@H]1CCNC(=O)[C@H]([C@@H](C)O)NC(=O)[C@H](CCN)NC(=O)[C@H](CCN)NC(=O)[C@H](CC(C)C)NC(=O)[C@@H](CC(C)C)NC(=O)[C@H](CCN)NC1=O)[C@@H](C)O` [COLISTIN B] ({Heptanoyl(6-Me)}-[Dab]T[Dab][Dab][Dab][dL]L[Dab][Dab]T; lactam 4-C) came in with a fraction unbound at 1 ug/ml of 0.6. The molecule further gave a CL renal at 2 ug/ml in data set [2] of 0.028 mL/min. Further, the Ratio in data set [3] is under 0.1. The Activity in data set [4] and in [5] was over 90% in each case. Besides, the fraction unbound in data set [6] came to 0.52.

Turning to COLISTIN, the Fu in [7] amounted to 0.41; in data set [9], 0.36. Also, the CL in data set [8] worked out at 0.028 mL/min. Moreover, the Ratio in data set [3] is given as under 0.1. The Activity in data set [4] and in data set [5] was over 90% throughout.
